Active and inactive are the calls of the source. The rule behind the calls is not given here.
How the values were obtained:
HEK293 [1] = assay: Inhibition of TLR2 expression in human HEK293 cells stably transfected with TLR2 at 100 uM treated for 24 hrs measured after serum deprivation by Western blotting; format: functional, cell-based
Summary of the method: (§1)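 HEK293 and TLR2-stably-transfected HEK293 cells in RPMI-1640 with 10% heat-inactivated FBS, 37 °C, 5% CO2; compound at 0, 10 or 100 uM for 24 h, then serum deprivation for 0, 12 or 24 h. Equal cell numbers lysed in RIPA buffer, 12% SDS-PAGE, nitrocellulose, anti-TLR2 immunoblot with GAPDH antibody, chemiluminescent detection; mean ± SEM of three independent experiments.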

HEK293 [2] = assay: Inhibition of TLR2 expression in human HEK293 cells stably transfected with TLR2 at 10 uM treated for 24 hrs measured after serum deprivation by Western blotting; format: functional, cell-based; summary of the method: as §1
HEK293 [3] = assay: Inhibition of TLR2 expression in human HEK293 cells at 100 uM treated for 24 hrs measured after serum deprivation by Western blotting; format: functional, cell-based; summary of the method: as §1
HEK293 [4] = assay: Inhibition of TLR2 expression in human HEK293 cells at 10 uM treated for 24 hrs measured after serum deprivation by Western blotting; format: functional, cell-based; summary of the method: as §1
[5] = target: Toll-like receptor 2 (Homo sapiens) (UniProt O60603); assay: Inhibition of TLR2-mediated apoptosis in human HEK293 cells stably transfected with TLR2 at 100 uM treated for 24 hrs measured after 12 hrs of serum deprivation by TUNEL assay; format: cell-based
Sequence of Toll-like receptor 2 (Homo sapiens) (O60603 whole entry, the tested form may be a part): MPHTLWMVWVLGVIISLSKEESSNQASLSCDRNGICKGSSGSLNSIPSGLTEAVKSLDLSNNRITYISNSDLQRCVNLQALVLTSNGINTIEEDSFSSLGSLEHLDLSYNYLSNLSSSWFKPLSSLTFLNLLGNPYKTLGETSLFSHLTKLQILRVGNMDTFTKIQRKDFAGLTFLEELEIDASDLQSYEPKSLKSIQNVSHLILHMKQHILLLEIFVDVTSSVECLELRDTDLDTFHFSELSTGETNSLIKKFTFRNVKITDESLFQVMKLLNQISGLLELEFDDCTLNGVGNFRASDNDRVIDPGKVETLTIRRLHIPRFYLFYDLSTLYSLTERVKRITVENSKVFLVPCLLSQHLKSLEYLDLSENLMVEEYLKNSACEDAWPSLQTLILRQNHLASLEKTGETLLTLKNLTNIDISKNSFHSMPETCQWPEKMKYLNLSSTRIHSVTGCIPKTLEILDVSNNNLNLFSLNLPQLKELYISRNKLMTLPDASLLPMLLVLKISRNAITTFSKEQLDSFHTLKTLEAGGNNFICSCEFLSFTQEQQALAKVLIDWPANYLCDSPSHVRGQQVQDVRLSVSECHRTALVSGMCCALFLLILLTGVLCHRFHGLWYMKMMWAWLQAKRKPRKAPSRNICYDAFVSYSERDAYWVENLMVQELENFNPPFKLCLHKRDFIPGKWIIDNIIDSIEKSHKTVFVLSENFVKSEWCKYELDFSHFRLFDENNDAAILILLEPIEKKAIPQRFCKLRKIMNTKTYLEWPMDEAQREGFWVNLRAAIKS
Summary of the method: (§2)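 With or without 100 uM for 24 h, then serum deprivation 0, 12 or 24 h, in HEK293 or TLR2/HEK293 cells (RPMI-1640, 10% heat-inactivated FBS). Nucleosomal DNA fragmentation detected by in situ TUNEL kit; apoptotic and total cells counted in random fields to give percent apoptotic cells; mean ± SEM of three independent experiments.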

[6] = target: Toll-like receptor 2 (Homo sapiens) (UniProt O60603); assay: Inhibition of TLR2 in human HEK293 cells stably transfected with TLR2 assessed as decrease in Akt phosphorylation level at Ser473 at 10 uM treated for 24 hrs measured after serum deprivation by Western blotting; format: cell-based
Summary of the method: (§3)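 Parental HEK293 or TLR2/HEK293 cells (RPMI-1640, 10% heat-inactivated FBS, 37 °C, 5% CO2) exposed to 0, 10 or 100 uM for 24 h, then serum-deprived 0, 12 or 24 h. RIPA lysates of equal cell numbers run on 12% SDS-PAGE; phospho-Akt (Ser473) and total Akt probed by Western blot, milk block, primary antibody overnight at 4 °C.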

Albumin = Albumin (Homo sapiens, UniProt P02768); assay: Binding affinity to human serum albumin; format: ADME; settings: isolated protein
Sequence of Albumin (P02768 whole entry): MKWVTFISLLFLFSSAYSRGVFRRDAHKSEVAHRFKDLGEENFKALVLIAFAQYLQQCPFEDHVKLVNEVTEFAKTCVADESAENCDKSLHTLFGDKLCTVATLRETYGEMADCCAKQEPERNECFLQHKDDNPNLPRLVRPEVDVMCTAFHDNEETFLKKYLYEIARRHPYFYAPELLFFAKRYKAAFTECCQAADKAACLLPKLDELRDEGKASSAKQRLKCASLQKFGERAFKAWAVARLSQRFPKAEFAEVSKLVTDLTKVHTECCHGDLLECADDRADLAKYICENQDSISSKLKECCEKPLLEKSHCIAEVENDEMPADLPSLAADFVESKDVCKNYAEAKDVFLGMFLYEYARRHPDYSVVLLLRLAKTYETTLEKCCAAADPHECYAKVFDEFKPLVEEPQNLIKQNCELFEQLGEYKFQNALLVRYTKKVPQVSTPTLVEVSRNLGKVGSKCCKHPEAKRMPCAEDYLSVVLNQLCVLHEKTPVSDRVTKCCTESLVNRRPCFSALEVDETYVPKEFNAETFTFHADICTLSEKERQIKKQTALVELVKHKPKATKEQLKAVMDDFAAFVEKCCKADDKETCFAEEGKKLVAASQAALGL

[7] = target: Toll-like receptor 2 (Homo sapiens) (UniProt O60603); assay: Inhibition of TLR2 in human HEK293 cells assessed as decrease in GSK3-beta phosphorylation level at 100 uM treated for 24 hrs measured after serum deprivation by Western blotting; format: cell-based
Summary of the method: (§4)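 Cells given 0, 10 or 100 uM for 24 h before 0, 12 or 24 h serum deprivation; HEK293 and TLR2/HEK293 lines cultured in RPMI-1640 plus 10% heat-inactivated FBS. Harvested cells lysed in RIPA buffer, 12% SDS-PAGE, nitrocellulose transfer, immunoblotted for phospho-GSK3beta and total GSK3beta, ECL read-out; mean ± SEM, three independent experiments.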

[8] = target: Toll-like receptor 2 (Homo sapiens) (UniProt O60603); assay: Inhibition of TLR2 in human HEK293 cells stably transfected with TLR2 assessed as decrease in GSK3-beta phosphorylation level at 10 uM treated for 24 hrs measured after serum deprivation by Western blotting; format: cell-based; summary of the method: as §4
[9] = target: Toll-like receptor 2 (Homo sapiens) (UniProt O60603); assay: Inhibition of TLR2 in human HEK293 cells assessed as decrease in Akt phosphorylation level at Ser473 at 100 uM treated for 24 hrs measured after serum deprivation by Western blotting; format: cell-based; summary of the method: as §3
[10] = target: Toll-like receptor 2 (Homo sapiens) (UniProt O60603); assay: Inhibition of TLR2-mediated apoptosis in human HEK293 cells at 100 uM treated for 24 hrs measured after 24 hrs of serum deprivation by TUNEL assay; format: cell-based; summary of the method: as §2
[11] = Solubility in water; format: physicochemical; settings: buffer
[12] = target: Toll-like receptor 2 (Homo sapiens) (UniProt O60603); assay: Inhibition of TLR2 in human HEK293 cells assessed as decrease in Akt phosphorylation level at Ser473 at 10 uM treated for 24 hrs measured after serum deprivation by Western blotting; format: cell-based; summary of the method: as §3
[13] = target: Toll-like receptor 2 (Homo sapiens) (UniProt O60603); assay: Inhibition of TLR2 in human HEK293 cells stably transfected with TLR2 assessed as decrease in GSK3-beta phosphorylation level at 100 uM treated for 24 hrs measured after serum deprivation by Western blotting; format: cell-based; summary of the method: as §4
[14] = target: Toll-like receptor 2 (Homo sapiens) (UniProt O60603); assay: Inhibition of TLR2 in human HEK293 cells assessed as decrease in GSK3-beta phosphorylation level at 10 uM treated for 24 hrs measured after serum deprivation by Western blotting; format: cell-based; summary of the method: as §4
[15] = target: Toll-like receptor 2 (Homo sapiens) (UniProt O60603); assay: Inhibition of TLR2-mediated apoptosis in human HEK293 cells at 100 uM treated for 24 hrs measured after 12 hrs of serum deprivation by TUNEL assay; format: cell-based; summary of the method: as §2
[16] = target: Toll-like receptor 2 (Homo sapiens) (UniProt O60603); assay: Inhibition of TLR2-mediated apoptosis in human HEK293 cells stably transfected with TLR2 at 100 uM treated for 24 hrs measured after 24 hrs of serum deprivation by TUNEL assay; format: cell-based; summary of the method: as §2
[17] = target: Toll-like receptor 2 (Homo sapiens) (UniProt O60603); assay: Inhibition of TLR2 in human HEK293 cells stably transfected with TLR2 assessed as decrease in Akt phosphorylation level at Ser473 at 100 uM treated for 24 hrs measured after serum deprivation by Western blotting; format: cell-based; summary of the method: as §3

SMILES | inhibition (HEK293 [1]) | inhibition (HEK293 [2]) | inhibition (HEK293 [3]) | inhibition (HEK293 [4]) | inhibition [5] [%] | Activity [6] | fold change (FC) (Albumin) | Activity [7] | Activity [8] | Activity [9] | inhibition [10] [%] | solubility [11] | Activity [12] | Activity [13] | Activity [14] | inhibition [15] [%] | inhibition [16] [%] | Activity [17]
O=C(O)COc1ccc(/C=C/c2cc(O)cc(O)c2)cc1 | inactive | inactive | inactive | inactive | – | – | – | – | – | – | – | – | – | – | – | – | – | –
O=C(O)CCCCCOc1ccc(/C=C/c2cc(O)cc(O)c2)cc1 [RESVERATROL HEXANOIC ACID] | Active | Active | Active | Active | 20 | Active | 40 | inactive | Active | inactive | 25 | Soluble | inactive | Active | inactive | 11 | 49 | Active

Reference: ChEMBL document CHEMBL1152955, “Synthetic resveratrol aliphatic acid inhibits TLR2-mediated apoptosis and an involvement of Akt/GSK3beta pathway” (Bioorg Med Chem, 2009)
